Screening data (PubChem)
MLL AF4-AF9 inh: inhibitors of AF4 peptide binding to AF9, primary screen, biochemical, AlphaScreen, biotin-AF4 peptide, FLAG-AF9, single point | Protein AF-9 (Homo sapiens), P42568 | AID 651704, 2012 | inhibition, % at 10 µM | actives 0.47% (n = 350,000);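 active = every replicate reaching a set inhibition limit, whatever the replicate mean, cut at about 25% in these data; inconclusive = mean inhibition reaches that limit but some replicates miss it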
Target sequence (P42568 whole entry, looked up): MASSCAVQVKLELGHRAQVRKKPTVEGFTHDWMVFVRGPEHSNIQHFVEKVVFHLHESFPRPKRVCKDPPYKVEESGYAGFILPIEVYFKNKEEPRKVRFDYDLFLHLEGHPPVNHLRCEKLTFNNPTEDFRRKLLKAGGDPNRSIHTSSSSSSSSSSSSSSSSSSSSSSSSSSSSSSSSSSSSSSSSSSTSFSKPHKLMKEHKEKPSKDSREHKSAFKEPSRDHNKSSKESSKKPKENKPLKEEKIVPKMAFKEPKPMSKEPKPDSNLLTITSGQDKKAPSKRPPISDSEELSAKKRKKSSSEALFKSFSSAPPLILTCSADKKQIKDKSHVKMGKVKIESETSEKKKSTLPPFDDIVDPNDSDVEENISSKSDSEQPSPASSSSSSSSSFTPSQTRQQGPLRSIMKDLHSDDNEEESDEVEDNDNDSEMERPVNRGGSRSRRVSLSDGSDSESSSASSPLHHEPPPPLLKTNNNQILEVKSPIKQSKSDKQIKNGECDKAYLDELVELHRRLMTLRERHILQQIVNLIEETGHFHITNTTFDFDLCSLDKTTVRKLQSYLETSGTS
PAX8 reporter: inhibitors of PAX8-driven TPO luciferase reporter, primary screen, RMG-I cells, single concentration; inhibition, % at 12.6 µM; AID 652154, 2013; SteadyGlo, 24 h; actives 1.2% (n = 360,000);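 active = mean replicate inhibition at least 60% with every replicate also reaching 60%; inconclusive = only one of the two criteria is met; inactive = mean below 60% and not all replicates reaching 60%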;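 note: luciferase light reporting Pax8 driven TPO promoter activity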
EWS-Fli block: EWS/Fli-driven NR0B1 reporter inhibitors, primary screen, A673 cells, NR0B1 luciferase, luminescence, MLPCN library; viability-normalised; inhibition, % at 12.6 µM; actives 0.67% (n = 350,000);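 active = mean inhibition of at least 50% after viability correction, with every replicate also passing that limit; inconclusive = mean reaches 50% but only one of two replicates passes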;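 note: firefly luciferase signal divided by Alamar Blue viability fluorescence both relative to DMSO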
N-glyco inh: increase of ERlucT glycosylation luciferase signal, primary screen, N-linked glycosylation inhibitor project, D54 ERlucT cells, luminescence, set 2 | D54 ERlucT glycosylation luciferase reporter, 24 h; percent of 100 nM tunicamycin response | reporter increase, % at 12.5 µM | actives 0.23% (n = 360,000) | AID 588692, 2011;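 active = mean luciferase reporter signal, scaled so untreated is 0 and the glycosylation-blocking control 100, at or above a set limit in every replicate; inconclusive = mean reaches the limit but not every replicate does; inactive = mean below the limit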;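 note: luciferase carries N-glycosylation sites so blocking glycosylation raises the light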
Env fusion inh: inhibitors of HIV-1 Env-driven cell-cell fusion, primary screen, HeLa-JRFL effector, CEM21 target cells, luciferase. AID 651610, 2012. actives 1.1% (n = 360,000). inhibition, % at 12.3 µM;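 active = mean replicate inhibition score of at least 50 and every replicate individually at or above 50; inconclusive = only one of the two criteria met; inactive = mean below 50 and not all replicates reaching 50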
FN deposition inh: inhibitors of fibronectin matrix deposition, primary screen, AH1F cells, Alexa488-fibronectin fluorescence, plate reader | AH1F fibroblasts, overnight | inhibition, % at 12.6 µM | actives 0.086% (n = 350,000);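 active = mean inhibition across replicates of 30% or more, regardless of how many single replicates reach that level; inconclusive = mean under 30% yet at least half of replicates reach 30%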
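Material: AH1F fibroblast monolayer depositing Alexa488-labelled fibronectin into matrix | Input: 10000 AH1F cells/well | Medium: DMEM plus 2% serum, read in PBS | Reagent: Alexa488-fibronectin, 24 nM final in well | Compound dosing: One dose per compound, pinned | Schedule: 1 h adhesion, overnight exposure | Measured by: Fluorescence at 485 nm excitation, 525 nm emission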
A number is an active result; n = inactive; u = inconclusive; x = no result shown; ! = not confirmed by another sample; [ ] = remark or other dose. Hits are enriched below; roughly 2.5% of the tested compounds scored in any of these assays.

SMILES	MLL AF4-AF9 inh	PAX8 reporter	EWS-Fli block	N-glyco inh	Env fusion inh	FN deposition inh
Cc1ccc(-c2nc(C#N)c(N3CCC(C)CC3)o2)cc1	28	n	n	n	n	n
O=C(C[C@H]1C[C@H]2c3cc(NC(=O)Cc4ccncc4)ccc3O[C@H]2[C@@H](CO)O1)NCc1ccncc1	n	n	n	x	93[16.7 µM]	n
CC(C)OP(=O)(c1ccc(N(C)C)cc1)C(Nc1ccccc1)c1ccccc1 (stereo not drawn)	n	n	n	n	84.9	n
CCc1cccc(CC)c1NC(=O)C(NS(=O)(=O)c1cccs1)c1ccccc1 (stereo not drawn)	x	n	x	n	n	n
COC(=O)C1=C(C)N(Cc2cccc(C(F)(F)F)c2)C(=NCc2cc(OC)c(OC)c(OC)c2)NC1c1ccccc1 (stereo not drawn)	n	n	n	x	n	n
CO[C@H](CN(C)S(=O)(=O)c1ccc(Cl)cc1)[C@H](C)CN([C@@H](C)CO)S(=O)(=O)c1cccc(Cl)c1	n	n	n	x	61[16.7 µM]	n
Clc1ccccc1CSc1nnc(-c2ccccn2)n1Cc1ccco1	x	x	x	n	66	n
COC1=C(Nc2ccccc2)C(=O)c2ccccc2C1=O	x	x	x	n	x	x
C=C[C@@H]1c2cc(C)ccc2N(S(=O)(=O)c2ccc(C)cc2)[C@H](c2ccccc2)C1(C#N)C#N	n	n	n	n	n	n
O=C(Nc1ccc(Cl)cc1)N[C@H]1CC[C@@H](CCn2cc(Cc3ccccc3)nn2)O[C@@H]1CO	n	n	n	x	n	x
O=C(NNc1nc2ccccc2s1)Nc1ccc(F)cc1	n	n	n	n	n	n
O=C(C[C@@H]1C=C[C@H](NC(=O)Nc2ccc(C(F)(F)F)cc2)[C@H](CO)O1)NCCN1CCCC1	n	75.2	n	x	n	n
CCOc1ccc(C(=O)Nc2ccc(Cc3ccncc3)cc2)cc1Br	n	95	n	n	n	n
O=C(C[C@@H]1CC[C@H]2[C@@H](COC[C@@H](O)CN2C(=O)c2cnccn2)O1)NCc1ccc(F)cc1	n	n	n	x	n	n
COc1ccccc1-c1ccc([C@H]2[C@@H](CO)N[C@@H]2CNC(=O)C2CCCC2)cc1	n	x	x	x	x	x
C[C@@H]1CN([C@@H](C)CO)C(=O)Cc2cc(N(C)C)ccc2O[C@@H]1CN(C)Cc1ccc(Cl)c(Cl)c1	43	n	n	x	n	x
COc1ccc(S(=O)(=O)N(C)C[C@H]2Oc3c(NS(=O)(=O)c4ccccc4)cccc3C(=O)N([C@H](C)CO)C[C@H]2C)cc1	n	n	n	x	n	x
COc1ccc2c3c(n(C)c2c1)[C@@H](CO)N(Cc1ccc2c(c1)OCO2)CC31CCN(C)CC1	n	x	n	x	x	x
O=C(C1CCC1)N1CC(=O)N2[C@H](CO)[C@@H](c3ccc(-c4ccccc4F)cc3)[C@@H]2C1	n	n	n	x	x	n
C[C@@H]1CN([C@H](C)CO)C(=O)c2cc(NC(=O)CCCCCC(=O)Nc3ccccc3N)ccc2O[C@@H]1CN(C)C(=O)Nc1ccc(F)cc1	n	n	n	x	x	x
CCOC(=O)c1ccc(NC(=O)c2cc3ccccc3o2)cc1	x	x	x	n	x	x
c1ccc(-c2n[nH]c(-c3ccccc3)c2-c2nc3ccccc3[nH]2)cc1	x	n	x	30.9	n	n
CN1c2ccc(C3=CCCCC3)cc2[C@@H]2[C@@H](CCN2C(=O)C2CCCCC2)[C@H]1CO	25	n	n	x	n	n
O=C(C[C@@H]1CC[C@@H](NC(=O)C2CCOCC2)[C@@H](CO)O1)Nc1ccccc1	n	n	n	x	n	x
CS(=O)(=O)N1CCN(c2ccc(NC(=O)c3ccc([N+](=O)[O-])o3)cc2)CC1	n	71	n	n	n	36
SMILES	MLL AF4-AF9 inh	PAX8 reporter	EWS-Fli block	N-glyco inh	Env fusion inh	FN deposition inh
O=C(NCCCN1CCCCCC1)c1ccc2c(Cl)c3c(nc2c1)CCCC3	n	n	n	n	n	x
Cc1ccc(N(C)S(=O)(=O)c2ccc(-c3cnc(C4CC4)o3)cc2)cc1	n	n	51.9	n	n	n
Cc1c(C#N)c(N)nc(Cl)c1C#N	n	n	n	n	n	n
COc1ccc(C(=O)c2sc(Nc3ccccc3)nc2N)cc1OC	n	n	n	33	n	n
Cc1ccc(S(=O)(=O)N(Cc2cccnc2)Cc2cc3ccccc3[nH]c2=O)cc1	29	n	n	n	n	n
COc1ccc(C2NCCc3c2[nH]c2ccccc32)cc1COc1ccc(F)cc1 (stereo not drawn)	u	n	78	n	n	n
C[C@@H]1CN([C@H](C)CO)C(=O)c2cc(NC(=O)c3ccncc3)ccc2O[C@@H]1CN(C)Cc1ccc(C(=O)O)cc1	n	n	n	x	x	x
NC(=O)c1sc2nc3c(c(-c4ccco4)c2c1N)CCCC3	n	n	n	n	57.0	n
CN(C)C(=O)[C@H]1[C@H](CO)[C@H]2Cn3c(ccc(C4=CCCC4)c3=O)[C@@H]1N2C	n	x	n	x	x	x
COc1cccc(C(=O)Nc2ccc3c(c2)C(=O)c2ccccc2C3=O)c1	n	n	n	34	n	n
C[C@@H]1CN([C@H](C)CO)C(=O)Cc2cc(N(C)C)ccc2O[C@@H]1CN(C)C(=O)Nc1cccc2ccccc12	n	n	n	x	n	x
CN(CC(=O)Nc1ccc(S(N)(=O)=O)cc1)Cc1ccccc1F	n	n	n	n	n	n
Cn1cnc([N+](=O)[O-])c1S(=O)(=O)Oc1ccccc1	n	89.8	n	n	n	n
C[C@@H]1CCCCO[C@H](CN(C)C)[C@H](C)CN([C@H](C)CO)C(=O)c2cc(NS(=O)(=O)c3ccccc3)ccc2O1	n	n	n	x	n	n
C[C@@H]1CCCCO[C@@H](CN(C)C)[C@@H](C)CN([C@H](C)CO)C(=O)c2cc(NC(=O)Cc3ccccc3)ccc2O1	n	n	n	x	n	x
CCc1ccc(-c2cc(C(=O)Nn3cnnc3)c3ccccc3n2)cc1	n	x	78	n	x	x
COc1ccc(CN(C)C[C@@H]2Oc3c(NS(=O)(=O)c4ccccc4)cccc3C(=O)N([C@H](C)CO)C[C@@H]2C)cc1	n	x	n	x	n	x
O=C(C[C@H]1CC[C@@H](NC(=O)CC2CC2)[C@H](CO)O1)NCc1ccccc1	n	x	n	x	x	x
CC(=O)Nc1ccc(S(=O)(=O)N(C)Cc2ccccc2)cc1	n	n	n	n	n	n
C[C@@H]1CCCCO[C@@H](CN(C)S(=O)(=O)c2ccccc2)[C@H](C)CN([C@@H](C)CO)C(=O)c2cc(NC(=O)Nc3ccc(C(F)(F)F)cc3)ccc2O1	n	75	n	x	n	n
